Results: ChEMBL document CHEMBL4219056 (Bioorg Med Chem, 2018)
Active and inactive are the calls of the source. No cut-off for these calls is given here.

Legend:
Mus musculus [1] = assay: Antidiabetic activity in ICR mouse assessed as reduction in blood glucose AUC (0 to 120 mins) at 40 mg/kg, po dosed 30 minutes prior to glucose challenge by OGTT relative to control; format: functional
In short: (§1)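 Fasting male ICR mice (10 weeks, 18-22 g) got a single oral dose in 0.5% carboxymethyl cellulose. Oral glucose (30% solution, 3 g/kg) followed 30 min later. Blood glucose was sampled at -30, 0, 15, 30, 60 and 120 min.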

[2] = Lipophilicity, log D of the compound at 100 uM at pH 7.4 after 24 hrs by HPLC method; format: physicochemical; settings: buffer
In short: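 Shake-flask method: 10 mM DMSO stock was added to equal volumes of 0.01 M phosphate buffer pH 7.4 and 1-octanol, giving 100 µM final. Vials were shaken 24 h at 700 rpm, then left 1 h to separate. The octanol phase was diluted ×10 and both phases were run on HPLC. Injections were in duplicate; three independent experiments were run.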

[3] = target: Free fatty acid receptor 1 (Homo sapiens, UniProt O14842); assay: Agonist activity at human FFA1 expressed in CHO cells assessed as increase in intracellular Ca2+ flux by Fluo-4 dye based FLIPR assay; format: functional, cell-based
In short: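 Stable human FFA1 CHO cells were seeded at 15 K cells/well and held 16 h at 37 °C in 5% CO2, then washed with HBSS. Ca2+ flux was read after graded compound addition. Response was scaled between vehicle and 10 µM γ-linolenic acid. EC50 is the mean of three independent determinations.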

[4] = AUC (0 to 24 hrs) in fasted Sprague-Dawley rat at 3 mg/kg, po administered as single dose by LC-PDA-MS/MS analysis; format: ADME, organism-based; set-up: dose 3 mg/kg, time < 24 hr, route oral; settings: in vivo
In short: (§2)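 Male SD rats (8 weeks, 180-200 g) were fasted 12 h and dosed once orally at 3 mg/kg, suspended in 0.5% methylcellulose, n = 4 per group. Tail-vein blood was drawn at 5, 15, 30 and 45 min and at 1, 2, 4, 6, 8, 12, 18 and 24 h. Plasma was stored at -20 °C. Methanol precipitation with internal standard preceded LC-PDA-MS/MS. Values are mean ± SD.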

[5] = Half life in fasted Sprague-Dawley rat at 3 mg/kg, po administered as single dose by LC-PDA-MS/MS analysis; format: ADME, organism-based; settings: in vivo; in short: as §2
[6] = Cmax in fasted Sprague-Dawley rat at 3 mg/kg, po administered as single dose by LC-PDA-MS/MS analysis; format: ADME, organism-based; set-up: dose 3 mg/kg, route oral; settings: in vivo; in short: as §2
[7] = Plasma clearance in fasted Sprague-Dawley rat at 3 mg/kg, po administered as single dose measured up to 24 hrs by LC-PDA-MS/MS analysis; format: ADME, organism-based; in short: as §2
Mus musculus [8] = assay: Antidiabetic activity in ICR mouse assessed as reduction in blood glucose AUC (0 to 120 mins) at 20 mg/kg, po dosed 30 minutes prior to glucose challenge by OGTT relative to control; format: functional; set-up: scale not given: the % may be the effect or the level left; in short: as §1

Sequence of Free fatty acid receptor 1 (O14842 whole entry): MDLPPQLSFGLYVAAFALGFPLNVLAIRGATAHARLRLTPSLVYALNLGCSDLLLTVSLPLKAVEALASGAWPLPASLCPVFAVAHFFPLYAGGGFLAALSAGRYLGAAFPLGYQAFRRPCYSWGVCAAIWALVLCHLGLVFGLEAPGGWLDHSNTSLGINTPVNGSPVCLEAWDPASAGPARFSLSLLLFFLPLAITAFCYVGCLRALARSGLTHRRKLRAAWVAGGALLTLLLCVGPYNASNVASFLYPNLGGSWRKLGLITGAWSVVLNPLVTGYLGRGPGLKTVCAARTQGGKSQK

SMILES	Activity (Mus musculus [1])	logD at 24 h, 100 µM [2]	EC50 [3]	further results
Cc1noc(C)c1-c1ccc(Cl)c(COc2ccc3c(c2)OCC3CC(=O)O)c1 (stereo unspecified)	Active	2.13	39.7 nM	–
Cc1noc(C)c1-c1cccc(COc2ccc3c(c2)OCC3CC(=O)O)c1 (stereo unspecified)	Active	1.57	27.5 nM	–
Cc1ccc(C)n1-c1cccc(COc2ccc3c(c2)OCC3CC(=O)O)c1 (stereo unspecified)	–	3.95	53.6 nM	–
Cc1noc(C)c1-c1cc(COc2ccc3c(c2)OCC3CC(=O)O)ccc1Cl (stereo unspecified)	Active	1.96	18.6 nM	–
Cc1cc(OCCCS(C)(=O)=O)cc(C)c1-c1cccc(COc2ccc3c(c2)OC[C@H]3CC(=O)O)c1	–	–	–	AUC(0-t) at 24 h [4]: 79.5 µg·h/mL; half-life [5]: 4.29 h; Cmax [6]: 6460 ng/mL; CL/F [7]: 0.618 mL/min/kg; Activity (Mus musculus [8]): 37.5%
Cc1ccc(-c2c(C)noc2C)cc1COc1ccc2c(c1)OCC2CC(=O)O (stereo unspecified)	–	2.07	53.7 nM	–
Cc1noc(C)c1-c1cccc(COc2ccc(CCC(=O)O)cc2)c1	–	–	–	Activity (Mus musculus [1]; tested as the 2H-labelled form): Active
Cc1nn(C)c(C)c1-c1cccc(COc2ccc3c(c2)OCC3CC(=O)O)c1 (stereo unspecified)	–	–	104 nM	–
Cc1noc(C)c1-c1cc(COc2ccc3c(c2)OC[C@H]3CC(=O)O)ccc1Cl	26.2%	1.93	7.9 nM	AUC(0-t) at 24 h [4]: 142 µg·h/mL; half-life [5]: 4.65 h; Cmax [6]: 14100 ng/mL; CL/F [7]: 0.308 mL/min/kg
[2H]C([2H])(Cc1ccc(OCc2cccc(-c3c(C)noc3C)c2)cc1F)C(=O)O	–	–	45.7 nM	–
[2H]C([2H])(Cc1ccc(OCc2cccc(-c3c(C)noc3C)c2)cc1)C(=O)O	–	1.83	38.4 nM	–
Cc1ccsc1-c1cccc(COc2ccc3c(c2)OCC3CC(=O)O)c1 (stereo unspecified)	–	–	157 nM	–
